Measured values: ChEMBL document CHEMBL4359823, “Switching on the activity of 1,5-diaryl-pyrrole derivatives against drug-resistant ESKAPE bacteria: Structure-activity relationships and mode of action studies” (Eur J Med Chem, 2019)
Values after ≈ are worked out from the molar mass of the structure shown.

Tests used:
Assay type in all cases: functional
Enterococcus faecalis [1] = experiment: Antibacterial activity against vancomycin resistant Enterococcus faecalis NCTC12204 measured after overnight incubation by microbroth dilution method
In short: (§1)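 Microbroth dilution: DMSO stocks diluted in water, 2-fold series. Overnight TSB cultures back-diluted to OD 0.01 and mixed 1:1 with compound. Incubated overnight at 37 °C; MIC taken as lowest concentration without visible growth (<0.1 OD600). Run in duplicate; matching DMSO levels checked for effect on growth.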

Enterococcus faecalis [2] = experiment: Antibacterial activity against vancomycin resistant Enterococcus faecalis NCTC12201 measured after overnight incubation by microbroth dilution method; in short: as §1
Staphylococcus aureus [3] = experiment: Antibacterial activity against methicillin sensitive Staphylococcus aureus NCTC 6571 measured after overnight incubation by microbroth dilution method; in short: as §1
Staphylococcus aureus [4] = experiment: Antibacterial activity against methicillin resistant Staphylococcus aureus NCTC13616 measured after overnight incubation by microbroth dilution method; in short: as §1
Staphylococcus aureus [5] = experiment: Antibacterial activity against methicillin resistant Staphylococcus aureus NCTC13277 measured after overnight incubation by microbroth dilution method; in short: as §1
Enterococcus faecalis [6] = experiment: Antibacterial activity against vancomycin sensitive Enterococcus faecalis NCTC775 measured after overnight incubation by microbroth dilution method; in short: as §1
Klebsiella pneumoniae [7] = experiment: Antibacterial activity against Klebsiella pneumoniae NCTC13368 measured after overnight incubation by microbroth dilution method
In short: (§2)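 Microbroth dilution MIC. Compound DMSO stocks were diluted in water as a 2-fold series. Overnight TSB cultures were back-diluted to OD 0.01 and mixed 1:1 with compound. Plates were incubated overnight at 37 °C. MIC was the lowest concentration without visible growth (<0.1 OD600), run in duplicate.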

Klebsiella pneumoniae [8] = experiment: Antibacterial activity against Klebsiella pneumoniae M6 measured after overnight incubation by microbroth dilution method; in short: as §2
Acinetobacter baumannii [9] = experiment: Antibacterial activity against Acinetobacter baumannii AYE measured after overnight incubation by microbroth dilution method; in short: as §2
Acinetobacter baumannii [10] = experiment: Antibacterial activity against Acinetobacter baumannii ATCC 17978 measured after overnight incubation by microbroth dilution method; in short: as §2
Pseudomonas aeruginosa [11] = experiment: Antibacterial activity against Pseudomonas aeruginosa PAO1 measured after overnight incubation by microbroth dilution method; in short: as §2
Pseudomonas aeruginosa [12] = experiment: Antibacterial activity against Pseudomonas aeruginosa NCTC13437 measured after overnight incubation by microbroth dilution method; in short: as §2
Escherichia coli = experiment: Antibacterial activity against Escherichia coli NCTC12923 measured after overnight incubation by microbroth dilution method; in short: as §2

| Structure (SMILES) | MIC (Enterococcus faecalis [1]) [µg/mL] | MIC (Enterococcus faecalis [2]) [µg/mL] | MIC (Staphylococcus aureus [3]) [µg/mL] | MIC (Staphylococcus aureus [4]) [µg/mL] | MIC (Staphylococcus aureus [5]) [µg/mL] | MIC (Enterococcus faecalis [6]) [µg/mL] | MIC (Klebsiella pneumoniae [7]) [µg/mL] | MIC (Klebsiella pneumoniae [8]) [µg/mL] | MIC (Acinetobacter baumannii [9]) [µg/mL] | MIC (Acinetobacter baumannii [10]) [µg/mL] | MIC (Pseudomonas aeruginosa [11]) [µg/mL] | MIC (Pseudomonas aeruginosa [12]) [µg/mL] | MIC (Escherichia coli) [µg/mL] |
| --- | --- | --- | --- | --- | --- | --- | --- | --- | --- | --- | --- | --- | --- |
| Cc1c(CNC2CCCCC2)cc(-c2ccc(F)cc2)n1-c1ccc(Cl)cc1 | 4 (≈ 10.1 µM) | 4 (≈ 10.1 µM) | 8 (≈ 20.2 µM) | 8 (≈ 20.2 µM) | 8 (≈ 20.2 µM) | 8 (≈ 20.2 µM) | > 128 | > 128 | 128 (≈ 322 µM) | 128 (≈ 322 µM) | > 128 | > 128 | > 128 |
| Cc1c(CNC(C)c2ccccc2)cc(-c2ccc(Cl)cc2)n1-c1ccc(Cl)cc1 (centres undefined) | 2 (≈ 4.59 µM) | 2 to 4 (≈ 4.59 to 9.19 µM) | 4 (≈ 9.19 µM) | 4 (≈ 9.19 µM) | 4 (≈ 9.19 µM) | 2 to 4 (≈ 4.59 to 9.19 µM) | > 128 | > 128 | > 128 | > 128 | > 128 | > 128 | 16 to 128 (≈ 36.7 to 294 µM) |
| Cc1c(CNC2CCCCC2)cc(-c2ccc(Cl)cc2)n1-c1ccc(O)cc1 | 32 (≈ 81 µM) | 32 (≈ 81 µM) | 32 (≈ 81 µM) | 8 to 64 (≈ 20.3 to 162 µM) | 32 (≈ 81 µM) | 64 (≈ 162 µM) | > 128 | > 128 | > 128 | 128 (≈ 324 µM) | > 128 | > 128 | > 128 |
| Cc1c(CNC(C)C)cc(-c2ccc(Cl)cc2)n1-c1ccc(Cl)cc1 | 4 (≈ 10.7 µM) | 8 (≈ 21.4 µM) | 8 (≈ 21.4 µM) | 8 (≈ 21.4 µM) | 8 to 16 (≈ 21.4 to 42.9 µM) | 8 (≈ 21.4 µM) | > 128 | > 128 | 64 (≈ 171 µM) | 32 (≈ 85.7 µM) | > 128 | > 128 | 32 to 128 (≈ 85.7 to 343 µM) |
| Cc1ccc(C)c(-n2c(-c3ccc(Cl)cc3)cc(CNC3CCCCC3)c2C)c1 | 2 (≈ 4.91 µM) | 4 (≈ 9.83 µM) | 4 (≈ 9.83 µM) | 4 (≈ 9.83 µM) | 8 (≈ 19.7 µM) | 4 (≈ 9.83 µM) | > 128 | > 128 | > 128 | 64 (≈ 157 µM) | > 128 | > 128 | > 128 |
| COc1ccc(-n2c(-c3ccc(Cl)cc3)cc(CNC3CCCCC3)c2C)cc1 | 8 (≈ 19.6 µM) | 8 (≈ 19.6 µM) | 16 (≈ 39.1 µM) | 16 (≈ 39.1 µM) | 16 (≈ 39.1 µM) | 8 (≈ 19.6 µM) | > 128 | > 128 | > 128 | 128 (≈ 313 µM) | > 128 | > 128 | > 128 |
| Cc1c(CNCCNc2ccccc2)cc(-c2ccc(Cl)cc2)n1-c1ccc(Cl)cc1 | 4 to 8 (≈ 8.88 to 17.8 µM) | 4 (≈ 8.88 µM) | 4 to 8 (≈ 8.88 to 17.8 µM) | 4 to 8 (≈ 8.88 to 17.8 µM) | 4 to 8 (≈ 8.88 to 17.8 µM) | 4 (≈ 8.88 µM) | > 128 | > 128 | > 128 | > 128 | > 128 | > 128 | > 128 |
| Cc1c(CNC2CCC(O)CC2)cc(-c2ccc(Cl)cc2)n1-c1ccc(Cl)cc1 (centres undefined) | 8 (≈ 18.6 µM) | 16 (≈ 37.3 µM) | 16 (≈ 37.3 µM) | 16 (≈ 37.3 µM) | 16 (≈ 37.3 µM) | 16 (≈ 37.3 µM) | > 128 | > 128 | 128 (≈ 298 µM) | 64 (≈ 149 µM) | > 128 | > 128 | > 128 |
| Cc1c(CNCCCCCCCCNC(=N)N)cc(-c2ccc(Cl)cc2)n1-c1ccc(Cl)cc1 | 4 (≈ 7.99 µM) | 8 (≈ 16 µM) | 4 (≈ 7.99 µM) | 4 (≈ 7.99 µM) | 4 (≈ 7.99 µM) | 8 (≈ 16 µM) | 32 (≈ 63.9 µM) | 16 (≈ 32 µM) | 32 (≈ 63.9 µM) | 8 (≈ 16 µM) | 128 (≈ 256 µM) | 64 (≈ 128 µM) | 8 (≈ 16 µM) |
| Cc1c(CNC2CCCCCC2)cc(-c2ccc(Cl)cc2)n1-c1ccc(Cl)cc1 | 2 (≈ 4.68 µM) | 2 (≈ 4.68 µM) | 4 (≈ 9.36 µM) | 4 (≈ 9.36 µM) | 4 (≈ 9.36 µM) | 4 (≈ 9.36 µM) | > 128 | > 128 | 128 (≈ 299 µM) | 64 (≈ 150 µM) | 128 (≈ 299 µM) | 128 (≈ 299 µM) | > 128 |
| Cc1cc(CNC2CCCCC2)c(C)n1-c1ccc(Cl)cc1 | 16 (≈ 50.5 µM) | 32 (≈ 101 µM) | 64 (≈ 202 µM) | 64 (≈ 202 µM) | 64 (≈ 202 µM) | 32 (≈ 101 µM) | > 64 | > 64 | > 64 | > 64 | > 64 | > 64 | – |
| Cc1c(CNC2CCC(N)CC2)cc(-c2ccc(Cl)cc2)n1-c1ccc(Cl)cc1 (centres undefined) | 4 (≈ 9.34 µM) | 8 (≈ 18.7 µM) | 8 (≈ 18.7 µM) | 8 (≈ 18.7 µM) | 8 (≈ 18.7 µM) | 8 (≈ 18.7 µM) | 32 (≈ 74.7 µM) | 16 (≈ 37.3 µM) | 32 (≈ 74.7 µM) | 16 (≈ 37.3 µM) | 32 (≈ 74.7 µM) | 32 (≈ 74.7 µM) | 8 (≈ 18.7 µM) |
| Cc1c(CNC2CCCCC2)cc(-c2ccc(Cl)cc2)n1-c1ccc([N+](=O)[O-])cc1 | 4 (≈ 9.44 µM) | 8 (≈ 18.9 µM) | 8 (≈ 18.9 µM) | 16 (≈ 37.7 µM) | 16 (≈ 37.7 µM) | 8 (≈ 18.9 µM) | > 128 | > 128 | 128 (≈ 302 µM) | 128 (≈ 302 µM) | > 128 | > 128 | > 128 |
| Cc1c(CNCC2CCCCC2)cc(-c2ccc(Cl)cc2)n1-c1ccc(Cl)cc1 | 2 (≈ 4.68 µM) | 4 (≈ 9.36 µM) | 4 (≈ 9.36 µM) | 4 (≈ 9.36 µM) | 4 (≈ 9.36 µM) | 2 (≈ 4.68 µM) | > 128 | > 128 | > 128 | > 128 | > 128 | > 128 | > 128 |
| Cc1c(CNC2CCCCC2)cc(-c2ccc(Cl)cc2)n1-c1cccc(F)c1 | 4 (≈ 10.1 µM) | 4 (≈ 10.1 µM) | 8 (≈ 20.2 µM) | 8 (≈ 20.2 µM) | 8 (≈ 20.2 µM) | 8 (≈ 20.2 µM) | > 128 | > 128 | 128 (≈ 322 µM) | 128 (≈ 322 µM) | > 128 | > 128 | > 128 |
| Cc1c(CNC2CCCCC2)cc(-c2ccc(C(C)(C)C)cc2)n1-c1ccc(Cl)cc1 | 2 (≈ 4.6 µM) | 2 (≈ 4.6 µM) | 4 (≈ 9.19 µM) | 4 (≈ 9.19 µM) | 4 (≈ 9.19 µM) | 4 (≈ 9.19 µM) | > 128 | > 128 | > 128 | > 128 | > 128 | > 128 | > 128 |
| Cc1cc(CNCc2ccccc2)c(C)n1-c1ccc(Cl)cc1 | 128 (≈ 394 µM) | > 128 | > 128 | > 128 | > 128 | > 128 | – | – | – | – | – | – | – |
| Cc1c(CNC2CCCCCC2)cc(-c2ccc(Cl)cc2)n1-c1ccc(F)cc1 | 2 (≈ 4.87 µM) | 4 (≈ 9.73 µM) | 4 (≈ 9.73 µM) | 8 (≈ 19.5 µM) | 4 (≈ 9.73 µM) | 4 (≈ 9.73 µM) | > 128 | > 128 | 128 (≈ 311 µM) | > 128 | > 128 | > 128 | 128 (≈ 311 µM) |
| Cc1c(CNC2CCCCC2)cc(-c2ccc(Cl)cc2)n1-c1ccc(F)cc1 | 4 (≈ 10.1 µM) | 4 (≈ 10.1 µM) | 8 (≈ 20.2 µM) | 8 (≈ 20.2 µM) | 8 (≈ 20.2 µM) | 4 (≈ 10.1 µM) | > 128 | > 128 | 128 (≈ 322 µM) | 64 (≈ 161 µM) | > 128 | > 128 | > 128 |
